The results in this text go back to ChEMBL document CHEMBL1127682, “Resolution, absolute stereochemistry, and pharmacology of the S-(+)- and R-(-)-isomers of the apparent partial AMPA receptor agonist (R,S)-2-amino-3-(3-hydroxy-5-phenylisoxazol-4-yl)propionic acid [(R,S)-APPA]” (J Med Chem, 1994).

Test [1] deals with T1, Glutamate receptor ionotropic, AMPA (Rattus norvegicus, UniProt P19490+P19491+P19492+P19493). The test can be described thus: Compound was evaluated for the inhibition of binding of [3H]AMPA to the AMPA receptor. It counts as protein-complex assay.
Test [2] addresses T1, Glutamate receptor ionotropic, AMPA. Kind of test: Compound was evaluated for the antagonist activity on AMPA receptor in rat cortical wedge preparation. It counts as functional.
For test [3], the target named is Glutamate receptor ionotropic, kainate. Kind of test: Compound was evaluated for the inhibition of binding of [3H]-Kainic acid to kianic acid receptor. It counts as protein-complex assay.
Test [4] addresses Glutamate receptor ionotropic, NMDA 1 (Rattus norvegicus, UniProt P35439). The test can be described thus: Compound was evaluated for the inhibition of binding of [3H]glycine to NMDA receptor.
Test [5] deals with Glutamate NMDA receptor. The test can be described thus: Compound was evaluated for the inhibition of binding of [3H]- CPP to NMDA receptor. The class given is protein-complex assay.
Test [6] has as its target Glutamate NMDA receptor. Kind of test: Compound was evaluated for the inhibition of binding of [3H]- MK-801 to NMDA receptor. It counts as protein-complex assay.
In test [7] the target is T1, Glutamate receptor ionotropic, AMPA. The test can be described thus: Compound was evaluated for the agonist activity on AMPA receptor in rat cortical wedge preparation. The class given is functional.
A further test is filed under the species Rattus norvegicus. Kind of test: The compound was evaluated for agonist sensitivity to antagonist NBQX. It counts as functional. The gist of the method: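 Rat cortical wedges (500-μm, cortex plus corpus callosum) superfused with Mg2+- and Ca2+-free oxygenated Krebs buffer at room temperature; agonist depolarization concentration-response curves recorded with and without 0.5 μM NBQX; pKi calculated from the parallel shift; means ± SEM of at least three experiments.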

Molecules are shown by their SMILES.

Regarding `N[C@H](Cc1c(O)noc1-c1ccccc1)C(=O)O`, the half-maximal inhibitory concentration (IC50) (in test [1]; in test [3]; in test [4]; at Glutamate NMDA receptor [5]; on Glutamate NMDA receptor [6]) was > 100 µM in each case. Also, the affinity in test [2] corresponds to a Ki of 286 µM.

`N[C@@H](Cc1c(O)noc1-c1ccccc1)C(=O)O`: the EC50 in test [7] turned out to be 230 µM. The IC50 in test [1] was 6 µM; in test [3] it was > 100 µM; in test [4], > 100 µM; on Glutamate NMDA receptor [5], > 100 µM; at Glutamate NMDA receptor [6], > 100 µM. Also, the “Log Ki” value in the test listed under Rattus norvegicus is listed as -6.3.

Take `NC(Cc1c(O)noc1-c1ccccc1)C(=O)O` (racemic): the EC50 in test [7] was 385 µM. The half-inhibitory concentration (IC50) in test [1] was 35 µM; in test [3], > 100 µM; in test [4], > 100 µM; at Glutamate NMDA receptor [5] it was > 100 µM; at Glutamate NMDA receptor [6], > 100 µM.

For `Cc1onc(O)c1CC(N)C(=O)O` (racemic) [(R,S)-AMPA], the “Log Ki” value in the test filed under Rattus norvegicus is reported as -6.56.

As to `C=C(C)[C@H]1CN[C@H](C(=O)O)[C@H]1CC(=O)O` [KAINIC ACID], the half-inhibitory concentration (IC50) (in test [4]; on Glutamate NMDA receptor [5]; at Glutamate NMDA receptor [6]) was > 100 µM in each case. In addition, the “Log Ki” value in the test listed under Rattus norvegicus is listed as -5.42.
